The target in assay [1] is T1, Hypoxia inducible factors; HIF-1-alpha, HIF-2-alpha (Homo sapiens, UniProt Q16665+Q99814). In words: Inhibition of hypoxia-induced HIF1 activation in human T47D cells by pTK-HRE3-luciferase reporter gene assay. The format is cell-based. The essentials: (§1)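 T47D HIF-1 luciferase reporter under hypoxia (1% O2). Compounds supplied as 4 mM isopropanol stocks, final solvent under 0.75%. % inhibition = (1 − treated/induced light output) × 100. Concentration-response, one experiment in triplicate, mean ± SD.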

A short description of assay [2]: (§2) Inhibition of electron transport protein complex 1 in human T47D cells assessed as decrease in oxygen consumption by mitochondrial respiration assay. The format is cell-based. The essentials: (§3)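 Oxygen consumption of intact T47D cells measured by an adapted isolated-mitochondria respiration method. Compounds tested at 1, 3, 10 and 30 μM. Three independent experiments, mean ± SD. One-way ANOVA with Bonferroni post hoc, p < 0.05.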

Assay [3] concerns the target T1, Hypoxia inducible factors; HIF-1-alpha, HIF-2-alpha. In words: Inhibition of hypoxia-induced HIF1 activation in human T47D cells at 30 uM by pTK-HRE3-luciferase reporter gene assay. The assay is classed as cell-based. The essentials:
as §1
(A reporter such as luciferase makes a cellular process visible.)

The target is the same in assay [4]. The experiment in a line: Inhibition of 1,10-phenanthroline-induced HIF1 activation in human T47D cells at 10 uM by pTK-HRE3-luciferase reporter gene assay. The format is cell-based. The method in brief:
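T47D HIF-1 luciferase reporter; activation induced with 1,10-phenanthroline (10 μM). Compounds supplied as 4 mM isopropanol stocks, final solvent under 0.75%. % inhibition = (1 − treated/induced light output) × 100. Concentration-response, one experiment in triplicate, mean ± SD.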

Assay [5] deals with T47D. In words: Inhibition of electron transport protein complex 3 in human T47D cells assessed as decrease in oxygen consumption at 10 uM in presence of succinate by mitochondrial respiration assay. The format is cell-based. The essentials: (§4)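 Digitonin-permeabilized T47D cells, O2 consumption. Malate/pyruvate starts complex I respiration. Rotenone, then succinate (complex II substrate), then antimycin A, then TMPD/ascorbate (complex IV substrates) added sequentially. Rotenone and antimycin A from ethanol stocks, final 1 μM.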

Assay [6] has as its system T47D. The experiment in a line: Inhibition of electron transport protein complex 4 in human T47D cells assessed as decrease in oxygen consumption at 10 uM in presence of succinate by mitochondrial respiration assay. The format is cell-based. The method in brief:
as §4

Assay [7] has as its system T47D. In words: Inhibition of hypoxia-induced increase in VEGF production in human T47D cells at 10 uM after 16 hrs by ELISA. The format is functional, cell-based. The method in brief:
(§5)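 T47D cells held at 1% O2 for 16 h with compound at 10 or 30 μM. Secreted VEGF in conditioned medium measured by ELISA and normalized to total cell-lysate protein (micro BCA). One experiment in triplicate, mean ± SD. Compared with one-way ANOVA and Bonferroni post hoc.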
In general terms: In an ELISA, binding on a coated surface is turned into a signal by an enzyme label.

The test system of assay [8] is T47D. In words: Inhibition of electron transport protein complex 2 in human T47D cells assessed as decrease in oxygen consumption at 10 uM in presence of succinate by mitochondrial respiration assay. The format is cell-based. The method in brief: as §4
Assay [9] deals with T47D. In words: Inhibition of electron transport protein complex 1 in human T47D cells assessed as decrease in oxygen consumption at 10 uM by mitochondrial respiration assay. The assay is classed as cell-based. The method in brief: as §4
For assay [10], the system named is T47D. The assay is described as §2. The assay is classed as cell-based. The method in brief:
as §3

In assay [11] the test system is T47D. The experiment in a line: Inhibition of hypoxia-induced increase in VEGF production in human T47D cells at 30 uM after 16 hrs by ELISA. The format is functional. The essentials:
as §5

This note sets out measurements from ChEMBL document CHEMBL1154374, “Lipophilic 2,5-disubstituted pyrroles from the marine sponge Mycale sp. inhibit mitochondrial respiration and HIF-1 activation” (J Nat Prod, 2009).

SMILES strings stand for the structures. The source made the active and inactive calls. The calls are words filed in the database; no cut-off is given here.

In turn, `CC(C)CCCCCCCCCCCCc1ccc(C=O)[nH]1` came in with an IC50 in [1] of 20 µM. With `N#CCCCCCCCCCCCCCCCCCCCCc1ccc(C=O)[nH]1`, the IC50 in assay [2] is greater than 30 µM. Further, the inhibition in [3] is less than 50%. In turn, `CC(C)CCCCCCCCCCCCCc1ccc(C=O)[nH]1` gave an inhibition in assay [3] of less than 50%. Same read-out and setting: the same measure for `CC/C=C\C/C=C\C/C=C\CCCCCCCc1ccc(C=O)[nH]1`: less than 50%; for `CCCCCC/C=C\CCCCCCCCCc1ccc(C=O)[nH]1`: less than 50%. For the molecule `CCCCCCCCCCCCCCCCc1ccc(C=O)[nH]1`, the inhibition in assay [3] is less than 50%. Still for that read-out and setting: the same measure for `CCCCCCCCCCCCCCCc1ccc(C=O)[nH]1`: less than 50%; for `N#CCCCCCC/C=C\CCCCCCCCCCCCCc1ccc(C=O)[nH]1`: less than 50%. As for `N#CCCCCCCCCCCCCC/C=C\CCCCCCc1ccc(C=O)[nH]1`, in assay [3], the inhibition was less than 50%.

In the case of `N#CCCCCCCCCCCCCCC/C=C\CCCCCCc1ccc(C=O)[nH]1`, the inhibition in assay [3] was less than 50%.

In assay [3], `N#CCCCCCCCCCCCCCCCC/C=C\C/C=C\CCc1ccc(C=O)[nH]1` displayed an inhibition of less than 50%.

Molecule `N#CCCCCCCCCCCCCCCCCCCCc1ccc(C=O)[nH]1` came in with an inhibition in assay [3] of less than 50%.

On to `N#CCCCCCCCCCCCCCCCCCCc1ccc(C=O)[nH]1`, for which, in assay [3], the inhibition was less than 50%. `CC/C=C\C/C=C\C/C=C\CCCCCCCCCCCc1ccc(C=O)[nH]1` [MYCALAZAL 3] returned an IC50 in assay [1] of 20 µM. Turning to `CCCCCCCCCCCCCCc1ccc(C=O)[nH]1` [MYCALAZAL 14], the IC50 in assay [1] stood at 20 µM. In [1], `CC(C)CCCCCCCCC/C=C\CCc1ccc(C=O)[nH]1` [MYCALAZAL 16] showed an IC50 of 20 µM. Regarding `CC(C)CCCCC/C=C\CCCCCCc1ccc(C=O)[nH]1` [MYCALAZAL 17], in assay [1], the IC50 stood at 20 µM. Still for that read-out and setting: the same measure for `CCC/C=C\C/C=C\CCCCCCCCCc1ccc(C=O)[nH]1` [MYCALAZAL 18]: 20 µM; for `CC/C=C\C/C=C\C/C=C\CCCCCCCCCc1ccc(C=O)[nH]1` [MYCALAZAL 20]: 20 µM. `N#CCCCCCCCCCCCCCCCCCc1ccc(C=O)[nH]1` [MYCALENITRILE 1] displayed an IC50 in [1] of 10 µM. In addition, the inhibition entry in [4] is “inactive”.

On to `N#CCCCC/C=C\C/C=C\CCCCCCCCCCCCCCc1ccc(C=O)[nH]1` [MYCALENITRILE 5], for which the IC50 in assay [1] stood at 10 µM. Further, in assay [4], the inhibition entry is “inactive”. Regarding `N#CCCCC/C=C\C/C=C\CCCCCCCCCCCCc1ccc(C=O)[nH]1` [MYCALENITRILE 7], the IC50 was 8.6 µM in assay [1] and less than 10 µM in assay [2]. Further, the outcome in the assay on T47D [5], with T47D [6] and in the assay with T47D [8] was inactive. Further, the inhibition result (in [4]; with T47D [7]; with T47D [11]) was “inactive” each time. The result in the assay with T47D [9] was Active. For the same molecule, the Activity entry with T47D [10] is “Dose-dependent effect”.

On to `N#CCCCCCC/C=C\CCCCCCCCCCCc1ccc(C=O)[nH]1` [MYCALENITRILE 8], for which, in assay [1], the IC50 was found to be 10 µM. In addition, the inhibition result in assay [4] is “inactive”.

For the molecule `N#CCCCCCC/C=C\CCCCCCCCCCCCCCCc1ccc(C=O)[nH]1` [MYCALENITRILE 10], in [2], the IC50 is greater than 30 µM. Besides, in assay [3], the inhibition was less than 50%. As for `N#CCCCCCCCCCCCCCCCc1ccc(C=O)[nH]1` [MYCALENITRILE 13], the IC50 in assay [1] amounted to 10 µM. The inhibition result in assay [4] is “inactive”. As for `N#CCCCC/C=C\C/C=C\CCCCCCCCCCc1ccc(C=O)[nH]1` [Mycalenitrile-6], the concentration for half-maximal inhibition (IC50) in assay [1] is 7.8 µM; in assay [2] it was less than 10 µM. In addition, the result in the assay on T47D [5], in the assay with T47D [6] and in the assay with T47D [8] was inactive. In [4], the inhibition result is “inactive”. Further, the result with T47D [9] was Active. Also, the Activity result in the assay with T47D [10] is “Dose-dependent effect”. In addition, in the assay on T47D [11], the inhibition at 30 µM amounted to 50%.

As usually defined, the IC50 is the point on the concentration scale where inhibition reaches its midpoint. What is called inhibition is the relative decrease from the control value, in per cent.
